In general, inhibition refers to the share of the control response that was lost under treatment.

Assay [1] has as its system HepG2. The assay can be described thus: Decrease in cholesterol level in human HepG2 cells at 1 uM after 24 hrs by […] assay in presence of 0.5 mM oleic acid sodium. The assay is classed as functional. The gist of the method:
(§1)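 HepG-2 cells seeded, then after 24 h exposed to 0.5 mM oleic acid sodium plus compound (1 µM; dose series up to 10 µM) for 24 h, DMSO vehicle. Cells lysed in 0.2% Triton X-100 for 1 h, sonicated, centrifuged. Triglyceride measured by GPO-POD kit and cholesterol by kit, both normalized to BCA protein; n = 3.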

For assay [2], the system named is 3T3-L1. The assay can be described thus: Inhibition of cell differentiation in mouse 3T3L1 cells assessed as delayed time point of cell contact inhibition at 5 uM for 9 days. The assay is classed as functional. The gist of the method:
(§2)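 3T3-L1 preadipocytes were induced to differentiate (IBMX/dexamethasone/insulin for 3 days, then insulin) with compound added from day 0 at 0.5 or 5 µM; DMSO vehicle served as control. Cells were collected and counted every day to follow proliferation and to find when contact inhibition resumed.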

Assay [3] is described as follows: Decrease in triglyceride accumulation in mouse 3T3L1 cells at 10 uM for 3 days oil red O staining based microscopic analysis. The note with it: 3T3-L1. The format is functional, cell-based. The essentials: (§3)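 3T3-L1 cells differentiated from 2 days post-confluence with IBMX/dexamethasone/insulin cocktail for 3 days, then insulin medium to Day 6. Compounds at 1 and 10 µM added Day 0 for 3 days. Triglyceride read on Day 6 with Oil Red O (formaldehyde fixation, 30 min stain, isopropanol extraction, OD 510 nm); n = 3.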

A short description of assay [4]: Decrease in triglyceride level in mouse 3T3L1 cells during all developmental stages at 5 uM for 9 days. The assay is classed as functional, cell-based. Conditions: 3T3-L1. The gist of the method: (§4)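 During 3T3-L1 differentiation with compound present (0.5 µM, or 5 µM for one compound), cells were collected and counted every day and triglyceride content was measured by TG assay.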

Assay [5] deals with HepG2. The assay can be described thus: Decrease in triglyceride level in human HepG2 cells at 1 uM after 24 hrs by GPO-POD assay in presence of 0.5 mM oleic acid sodium. The assay is classed as functional. The essentials: as §1
Assay [6] has as its system 3T3-L1. The assay can be described thus: Inhibition of cell proliferation in mouse 3T3L1 cells at 5 uM for 9 days. The assay is classed as functional, cell-based. The gist of the method: as §2
A short description of assay [7]: Decrease in triglyceride accumulation in mouse 3T3L1 cells at 1 uM for 3 days oil red O staining based microscopic analysis. The note with it: 3T3-L1. The assay is classed as functional, cell-based. The gist of the method: as §3
Assay [8] is described as follows: Decrease in triglyceride level in mouse 3T3L1 cells during all developmental stages at 0.5 uM for 9 days. The assay is classed as functional, cell-based. Conditions: 3T3-L1. The gist of the method: as §4
For assay [9], the system named is 3T3-L1. The assay can be described thus: Inhibition of cell differentiation in mouse 3T3L1 cells assessed as delayed time point of cell contact inhibition at 0.5 uM for 9 days. The assay is classed as functional. The gist of the method: as §2
Assay [10] can be described thus: Downregulation of C/EBP alpha mRNA level in mouse 3T3L1 cells at 0.2 mM after 24 hrs by RT-PCR analysis. The format is functional, cell-based. The note with it: 3T3-L1.
Assay [11] in a line: Downregulation of C/EBP delta mRNA level in mouse 3T3L1 cells at 0.2 mM after 24 hrs by RT-PCR analysis. The assay is classed as functional, cell-based. Conditions: 3T3-L1.
The test system of assay [12] is 3T3-L1. The assay can be described thus: Activation of AMPK-mediated ACC in mouse 3T3L1 cells assessed as increase in phophorylated ACC level at 0.2 mM after 24 hrs by western blot analysis. The format is cell-based. The essentials: (§5)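 3T3-L1 cells in DMEM/10% FBS at 37 °C, 5% CO2, exposed for 10 min, 2 h or 24 h alongside a DMSO vehicle. Cells were lysed in RIPA with PMSF, Na3VO4, NaF and protease inhibitors. Lysates were run on SDS-PAGE and blotted to PVDF, blocked in 5% BSA, then probed with primary antibodies for 16 h at 4 °C and an HRP secondary. Bands were normalised to GAPDH, with the 10 min DMSO group set as 100%; n = 3.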
For orientation: In western blotting, separated proteins are transferred to a membrane and probed.

Assay [13] can be described thus: Downregulation of PPAR-gamma mRNA level in mouse 3T3L1 cells at 0.2 mM after 24 hrs by RT-PCR analysis. The note with it: 3T3-L1. The assay is classed as functional, cell-based.
Assay [14] in a line: Downregulation of C/EBP alpha mRNA level in mouse 3T3L1 cells at 0.2 mM after 2 hrs by RT-PCR analysis. Conditions: 3T3-L1. The format is functional, cell-based.
Assay [15] is described as follows: Downregulation of SREBP-1c mRNA level in mouse 3T3L1 cells at 0.2 mM after 24 hrs by RT-PCR analysis. The note with it: 3T3-L1. The assay is classed as functional, cell-based.
For assay [16], the system named is 3T3-L1. The assay can be described thus: Effect on LKB1 expression in mouse 3T3L1 cells at 0.2 mM after 10 mins, 2 and 24 hrs by western blot analysis. The format is functional, cell-based. The essentials:
as §5

The subject of assay [17] is 3T3-L1. The assay can be described thus: Activation of AMPK alpha in mouse 3T3L1 cells assessed as increase in phophorylated AMPK alpha at Thr 172 residue level at 0.2 mM after 24 hrs by western blot analysis. The assay is classed as cell-based. The gist of the method: as §5
A short description of assay [18]: Downregulation of PPAR-gamma mRNA level in mouse 3T3L1 cells at 0.2 mM after 2 hrs by RT-PCR analysis. The format is functional, cell-based. Conditions: 3T3-L1.
Assay [19] in a line: Downregulation of C/EBP beta mRNA level in mouse 3T3L1 cells at 0.2 mM after 24 hrs by RT-PCR analysis. The note with it: 3T3-L1. The format is functional, cell-based.
The subject of assay [20] is 3T3-L1. The assay can be described thus: Activation of AMPK alpha in mouse 3T3L1 cells assessed as increase in phophorylated AMPK alpha at Thr 172 residue level at 0.2 mM after 10 mins by western blot analysis. The assay is classed as cell-based. The gist of the method:
as §5

Assay [21] relates to 3T3-L1. The assay can be described thus: Activation of AMPK-mediated ACC in mouse 3T3L1 cells assessed as increase in phophorylated ACC level at 0.2 mM after 10 mins by western blot analysis. The format is cell-based. The gist of the method:
as §5

The source made the active and inactive calls. The rule behind the calls is not given here. Some results are limits rather than exact numbers.

Consider `O=Cc1c(-c2nc(NCCc3ccccc3)c3ccccc3n2)[nH]c2ccccc12`, for which the inhibition (INH) with HepG2 [1] was more than 50%.

`O=Cc1c(-c2nc3ccccc3c(=O)[nH]2)[nH]c2ccccc12`: the Time in the assay with 3T3-L1 [2] came to 5 days. For the same compound, the results for the inhibition in assay [3] and in assay [7] were 20.1% and 14.8%, respectively. In addition, the inhibition result (in assay [4]; in the assay with 3T3-L1 [6]) was “Active” throughout. Moreover, the “inhibition (INH)” value is recorded as 16.7% in the assay on HepG2 [5] and 24.1% in the assay on HepG2 [1].

For `O=Cc1c(-c2nc(NCCN3CCCCC3)c3ccccc3n2)[nH]c2ccccc12`, the inhibition result (in [8]; with HepG2 [5]) was “Active” throughout. The same compound yielded an inhibition in [3] of 87.2%. Also, the Time in the assay on 3T3-L1 [9] amounted to 6 days. The inhibition (INH) in the assay on HepG2 [1] is more than 50%.

As for `O=Cc1c(-c2nc(NCCCN3CCOCC3)c3ccccc3n2)[nH]c2ccccc12`, in [8], the inhibition result was “Active”. For the same compound, in the assay with 3T3-L1 [9], the Time was found to be 6 days.

`CN(C)CCNc1nc(-c2[nH]c3ccccc3c2C=O)nc2ccccc12` had an inhibition in assay [3] of 80.1%. Moreover, the inhibition entry in the assay with HepG2 [5] was “Active”.

On to `O=c1[nH]c(-c2[nH]c3ccccc3c2/C=N/CCN2CCCC2)nc2ccccc12`, for which, in assay [8], the inhibition entry was “Active”. Also, in the assay on 3T3-L1 [9], the Time was 6 days.

`CCN(CC)CCNc1nc(-c2[nH]c3ccccc3c2C=O)nc2ccccc12`: the inhibition in [3] turned out to be 87.3%. Moreover, in the assay on HepG2 [5], the inhibition entry was “Active”. For the same compound, the inhibition (INH) with HepG2 [1] is more than 50%.

Regarding `CN(C)CCCC/N=C/c1c(-c2nc3ccccc3c(=O)[nH]2)[nH]c2ccccc12`, the inhibition entry in assay [8] is “Active”. Moreover, the Time in the assay with 3T3-L1 [9] was determined as 6 days.

With `NC(=O)c1ncn([C@@H]2O[C@H](COP(=O)(O)O)[C@@H](O)[C@H]2O)c1N`, the inhibition entry in [10], in assay [11], in [13], in assay [14], in assay [15] and in assay [18] was “Active” each time. Besides, the inhibition result in [19] is “Active”. Besides, the outcome in the assay on 3T3-L1 [12], with 3T3-L1 [17], with 3T3-L1 [20] and in the assay with 3T3-L1 [21] was Active. The result in the assay on 3T3-L1 [16] was inactive.

Turning to `CCN(CC)c1nc(-c2[nH]c3ccccc3c2C=O)nc2ccccc12`, the inhibition in assay [3] worked out at 82.2%.

Regarding `CN1CCN(c2nc(-c3[nH]c4ccccc4c3C=O)nc3ccccc23)CC1`, in assay [3], the inhibition came to 81.6%.

The values above are taken from ChEMBL document CHEMBL3734704, “Synthesis and Biological Evaluation of Novel Bouchardatine Derivatives as Potential Adipogenesis/Lipogenesis Inhibitors for Antiobesity Treatment” (J Med Chem, 2015).
